Data from paper PMC9352467 (Neoplasia (New York, N.Y.), 2022).
Marks after values point to notes of the source that are not given here. One block for each molecule: values may come before it.

Assays:
HCT-116 = experiment: Cell viability assay; assay type: cell-based, Human
RKO = experiment: Cell viability assay; assay type: cell-based, Human
SW620 = experiment: Cell viability assay; assay type: cell-based; conditions: Homo sapiens, SW-620, 72 h, read-out: IC50 (mean ± SD)
[1] = Plasma pharmacokinetic studies; assay type: in vivo, Sprague-Dawley (SD) rats; conditions: male, Sprague-Dawley, rat, 3 mg/kg
How it was run: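 Male Sprague-Dawley rats (200–250 g) were fasted 12 h and dosed with test compound or reference at 1 mg/kg i.v. or 3 mg/kg p.o. The i.v. vehicle was DMSO/EtOH/PEG300/NaCl (5/5/40/50); the p.o. vehicle was DMSO/0.5% HPMC (5/95). Blood was sampled over time and assayed by LC/MS/MS. Three animals per time point; non-compartmental analysis.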

COLO 205 = experiment: Cell viability assay; assay type: cell-based; conditions: Homo sapiens, COLO 205, 72 h, read-out: IC50 (mean ± SD)
MV-4-11 = experiment: Cell viability assay; assay type: cell-based; conditions: Homo sapiens, MV4-11, 72 h, read-out: IC50 (mean ± SD)
DU 145 = experiment: Cell viability assay; assay type: cell-based; conditions: Homo sapiens, DU-145, 72 h, read-out: IC50 (mean ± SD)
PC-3 = experiment: Cell viability assay; assay type: cell-based; conditions: Homo sapiens, PC-3, 72 h, read-out: IC50 (mean ± SD)
NCI-H226 = experiment: Cell viability assay; assay type: cell-based; conditions: Homo sapiens, NCI-H226, 72 h, read-out: IC50 (mean ± SD)
CHL-1 = experiment: Cell viability assay; assay type: cell-based; conditions: Homo sapiens, CHL-1, 72 h, read-out: IC50 (mean ± SD)
NCI-N87 = experiment: Cell viability assay; assay type: cell-based; conditions: Homo sapiens, NCI-N87, 72 h, read-out: IC50 (mean ± SD)
Jurkat, Clone E6-1 = experiment: Cell viability assay; assay type: cell-based; conditions: Homo sapiens, 72 h, read-out: IC50 (mean ± SD)
SUIT-2 = experiment: Cell viability assay; assay type: cell-based; conditions: Homo sapiens, SUIT-2, 72 h, read-out: IC50 (mean ± SD)
OVCAR-8 = experiment: Cell viability assay; assay type: cell-based; conditions: Homo sapiens, OVCAR-8, 72 h, read-out: IC50 (mean ± SD)
Panc 02.03 = experiment: Cell viability assay; assay type: cell-based; conditions: Homo sapiens, Panc 02.03, 72 h, read-out: IC50 (mean ± SD)
SW48 = experiment: Cell viability assay; assay type: cell-based; conditions: Homo sapiens, SW48, 72 h, read-out: IC50 (mean ± SD)
NOMO-1 = experiment: Cell viability assay; assay type: cell-based; conditions: Homo sapiens, NOMO-1, 72 h, read-out: IC50 (mean ± SD)
HGC-27 = experiment: Cell viability assay; assay type: cell-based; conditions: Homo sapiens, HGC-27, 72 h, read-out: IC50 (mean ± SD)
HCT-116 and RKO cells = experiment: Western blotting of neddylation, CRLs substrates and DNA damage markers; assay type: cell-based, Human; conditions: 24 h
How it was run: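 HCT-116 and RKO cells were treated with test compound or a reference NAE inhibitor; DNA damage markers (γH2AX, p-Chk1 Ser317, p-Chk2 T68) were read after 24 h. Lysis was in SDS buffer (50 mM Tris-HCl pH 6.8, 2% SDS, 100 mM DTT) with 10 min boiling. Lysates were run on 10% gels at 150 V for 1 h, blocked in 5% milk/TBST, and probed with primaries at 1:1000 and HRP secondaries. Three repeats.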

HCT 15 = experiment: Cell viability assay; assay type: cell-based; conditions: Homo sapiens, HCT-15, 72 h, read-out: IC50 (mean ± SD)
LNCaP = experiment: Cell viability assay; assay type: cell-based; conditions: Homo sapiens, 72 h, read-out: IC50 (mean ± SD)
MIA PaCa-2 = experiment: Cell viability assay; assay type: cell-based; conditions: Homo sapiens, MIA PaCa-2, 72 h, read-out: IC50 (mean ± SD)
HT-29 = experiment: Cell viability assay; assay type: cell-based; conditions: Homo sapiens, HT-29, 72 h, read-out: IC50 (mean ± SD)
SW480 = experiment: Cell viability assay; assay type: cell-based; conditions: Homo sapiens, SW480, 72 h, read-out: IC50 (mean ± SD)
THP-1 = experiment: Cell viability assay; assay type: cell-based; conditions: Homo sapiens, THP-1, 72 h, read-out: IC50 (mean ± SD)
TOV-112D = experiment: Cell viability assay; assay type: cell-based; conditions: Homo sapiens, TOV112D, 72 h, read-out: IC50 (mean ± SD)
Capan-1 = experiment: Cell viability assay; assay type: cell-based; conditions: Homo sapiens, CAPAN-1, 72 h, read-out: IC50 (mean ± SD)
[2] = 1 mg/kg i.v.; SD rats plasma; ref [25]; cited from earlier work
[3] = tested on: panel of 28 human cancer cell lines; experiment: Cell viability assay, whole panel; assay type: cell-based; conditions: 72 h, read-out: Average IC50 over the cell line panel
KG-1 = experiment: Cell viability assay; assay type: cell-based; conditions: Homo sapiens, KG-1, 72 h, read-out: IC50 (mean ± SD)
G-361 = experiment: Cell viability assay; assay type: cell-based; conditions: Homo sapiens, G-361, 72 h, read-out: IC50 (mean ± SD)

SMILES: CCOc1cccc(F)c1C#Cc1cn([C@@H]2O[C@H](CNS(N)(=O)=O)[C@@H](O)[C@H]2O)c2ncnc(N)c12 [TAS4464]
- sensitivity of cell proliferation (HCT-116; HCT-116, Supplemental Figure 1b): profoundly sensitive
- sensitivity of cell proliferation (RKO; Supplemental Figure 1b): profoundly sensitive

- IC50 (SW620): 5.55 ± 2.37 µM
- bioavailability ([1]; oral): 12.4%
- AUC(0-t) ([1]; po): 0.208 µg·h/mL
- Cmax ([1]; po): 0.064 µg/mL
- Tmax ([1]; po): 0.92 h
- half-life ([1]; po): 5.5 h
- IC50 (HCT-116; Homo sapiens, HCT-116, 72 h, read-out: IC50 (mean ± SD)): 0.0608 ± 0.0117 µM
- IC50 (COLO 205): 0.0542 ± 0.00247 µM
- IC50 (MV-4-11): 0.121 ± 0.00179 µM
- IC50 (PC-3): 2.43 ± 1.05 µM
- IC50 (NCI-H226): 1.04 ± 0.624 µM
- IC50 (Jurkat, Clone E6-1): 0.284 ± 0.0956 µM
- IC50 (OVCAR-8): 0.541 ± 0.0642 µM
- IC50 (Panc 02.03): 0.356 ± 0.0391 µM
- IC50 (SW48): 0.0795 ± 0.0231 µM
- IC50 (HCT 15): 0.294 ± 0.0803 µM
- IC50 (LNCaP): 0.0525 ± 0.0134 µM
- IC50 (MIA PaCa-2): 0.109 ± 0.0161 µM
- IC50 (HT-29): 0.296 ± 0.0323 µM
- IC50 (SW480): 1.09 ± 0.0917 µM
- IC50 (THP-1): 0.0602 ± 0.0322 µM
- IC50 [3]: 0.647 µM
SMILES: NS(=O)(=O)OC[C@@H]1C[C@@H](n2ccc3c(N[C@H]4CCc5ccccc54)ncnc32)C[C@@H]1O [MLN4924]
- IC50 (DU 145): 0.0864 ± 0.0151 µM
- IC50 (CHL-1): 0.32 ± 0.122 µM
- IC50 (NCI-N87): 0.865 ± 0.0775 µM
- IC50 (SUIT-2): 0.204 ± 0.0291 µM
- IC50 (NOMO-1): 0.627 ± 0.0778 µM
- IC50 (HGC-27): 0.0985 ± 0.0283 µM
- DNA damage (γH2AX levels) (HCT-116 and RKO cells): accumulation of DNA double-strand breaks
- IC50 (TOV-112D): 0.229 ± 0.104 µM
- IC50 (Capan-1): 0.0965 ± 0.0101 µM
- IC50 (RKO; Homo sapiens, 72 h, read-out: IC50 (mean ± SD)): 0.15 ± 0.0264 µM
- AUClast [2]: 560^a ng*h/mL
- CL [2]: 29.70^a mL/min/kg
- T1/2 [2]: 0.71^a h
- Vss_obs [2]: 1783^a mL/kg
- IC50 (KG-1): 0.936 ± 0.258 µM
- IC50 (G-361): 1.43 ± 0.684 µM
